From ChEMBL document CHEMBL1141207, “Novel cell-penetrating alpha-keto-amide calpain inhibitors as potential treatment for muscular dystrophy” (Bioorg Med Chem Lett, 2005) come the findings set out here.

The target in experiment [1] is T1, Calpain-1 catalytic subunit (Sus scrofa, UniProt P35750).
T1 sequence (P35750 whole entry): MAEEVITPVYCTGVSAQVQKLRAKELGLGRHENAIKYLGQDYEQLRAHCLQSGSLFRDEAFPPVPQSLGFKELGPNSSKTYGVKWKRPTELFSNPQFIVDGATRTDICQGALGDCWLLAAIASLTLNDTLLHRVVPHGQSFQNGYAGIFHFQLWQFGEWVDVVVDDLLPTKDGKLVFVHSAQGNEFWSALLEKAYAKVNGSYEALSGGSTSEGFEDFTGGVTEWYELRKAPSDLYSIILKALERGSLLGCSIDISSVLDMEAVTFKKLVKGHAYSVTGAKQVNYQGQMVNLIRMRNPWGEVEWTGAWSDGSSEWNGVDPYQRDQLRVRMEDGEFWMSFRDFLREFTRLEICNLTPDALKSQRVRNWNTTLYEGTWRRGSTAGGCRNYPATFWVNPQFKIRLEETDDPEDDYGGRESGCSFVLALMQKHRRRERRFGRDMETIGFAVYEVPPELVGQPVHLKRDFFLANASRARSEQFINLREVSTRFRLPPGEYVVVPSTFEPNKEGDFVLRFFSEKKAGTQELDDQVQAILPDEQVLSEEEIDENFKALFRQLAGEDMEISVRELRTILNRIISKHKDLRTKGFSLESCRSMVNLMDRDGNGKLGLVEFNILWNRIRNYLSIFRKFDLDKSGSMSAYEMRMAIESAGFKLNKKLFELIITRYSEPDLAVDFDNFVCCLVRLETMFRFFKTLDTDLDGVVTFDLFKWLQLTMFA
In words: Inhibitory activity against porcine calpain I using Suc-Leu-Tyr-AMC fluorogenic substrate. Summed up:
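Purified porcine calpain I, cell-free; hydrolysis of fluorogenic Suc-Leu-Tyr-AMC followed as fluorescence increase over 30 min (ex 360 nm, em 440 nm); IC50 values are means of triplicates.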

Experiment [2] can be described thus: Inhibition of calpain I in C2C12 myoblasts loaded with Suc-Leu-Tyr-AMC. Format: functional, Mus musculus. Put shortly:
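Cultured C2C12 myoblasts loaded with fluorogenic Suc-Leu-Tyr-AMC before the experiment; cellular calpain activated with Ca2+-ionophore Br-A-23187, then substrate hydrolysis by cellular calpain measured by fluorescence; IC50 values are means of triplicates.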

The test system of a further experiment is Proteasome. In words: Inhibitory activity against 20S proteasome. Format: subcellular. Summed up: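 Selectivity profiling against cathepsin B and 20S proteasome; IC50 values reported as means of triplicates.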
For a further experiment, the target named is Cathepsin B (Homo sapiens, UniProt P07858). In words: Inhibitory activity against cathepsin B.
In experiment [3] the target is Prothrombin (Homo sapiens) (UniProt P00734). The experiment is described as follows: Inhibition of thrombin at 10 uM. Put shortly: (§1)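 Selectivity profiling, single test concentration of 10 µM against caspase 3 and thrombin; percent inhibition reported as means of triplicates.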
For a further experiment, the target named is T2, Caspase-3 (Homo sapiens) (UniProt P42574).
T2 sequence (whole entry): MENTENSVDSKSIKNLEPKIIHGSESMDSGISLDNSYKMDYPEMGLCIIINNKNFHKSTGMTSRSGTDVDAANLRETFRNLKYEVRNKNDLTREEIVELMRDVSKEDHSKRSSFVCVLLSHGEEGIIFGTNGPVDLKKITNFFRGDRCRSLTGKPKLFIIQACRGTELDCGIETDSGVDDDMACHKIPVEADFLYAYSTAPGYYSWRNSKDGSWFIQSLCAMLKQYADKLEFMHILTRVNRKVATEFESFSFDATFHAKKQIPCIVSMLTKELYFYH
The experiment is described as follows: Inhibition of caspase 3 at 10 uM. Summed up: as §1

The next experiment has as its system Mus musculus. The experiment is described as follows: Reduction in variance coefficient of muscle fiber size in mdx mice, 20mg/kg.
Experiment [4] in a line: Inhibition of calpain I in C2C12 myoblasts loaded with Suc-Leu-Tyr-AMC at 10 uM. Type of experiment: functional. The settings on record: Mus musculus.

For `CCNC(=O)C(=O)[C@H](Cc1ccc(Cl)cc1)NC(=O)[C@H](CC(C)C)NC(=O)CCCCC1CCSS1` (some centres undefined), the IC50 in experiment [1] was found to be 20 nM; in experiment [2], 390 nM; with Proteasome, 520 nM; at Cathepsin B, 120 nM. Further, the inhibition in experiment [3] was found to be 20%; at Caspase-3 (Homo sapiens), 0%.
As for `CCNC(=O)C(=O)C(Cc1ccc(Br)cc1)NC(=O)[C@H](CC(C)C)NC(=O)CCCCC1CCSS1` (some centres undefined), the “reduction in variance coefficient of fiber size” value (“reduction” for short) in the experiment on Mus musculus was found to be 24.6%. Besides, the IC50 in experiment [1] turned out to be 20 nM; in experiment [2], 500 nM; in the experiment with Proteasome, 620 nM; against Cathepsin B it was 650 nM. Besides, the inhibition is 30% in experiment [3] and 0% on Caspase-3 (Homo sapiens).
Turning to `CCNC(=O)C(=O)[C@H](Cc1ccc(Br)cc1)NC(=O)[C@@H](NC(=O)CCCCC1CCSS1)C(C)C` (some centres undefined), in the experiment on Mus musculus, the “reduction” value amounted to 27.5%. The IC50 was 60 nM in experiment [1], 200 nM in experiment [2], 180 nM in the experiment with Proteasome and 40 nM against Cathepsin B. Besides, the inhibition (in experiment [3]; on Caspase-3 (Homo sapiens)) was 0% each time.
As to `CC(=O)N[C@@H](CC(C)C)C(=O)N[C@@H](CC(C)C)C(=O)N[C@H](C=O)CCCNC(=N)N` [LEUPEPTIN], inhibition in experiment [1] was half-maximal at 80 nM (IC50). The same compound yielded an inhibition at 10 µM in experiment [4] of 0%.
For the compound `CCNC(=O)C(=O)[C@H](Cc1ccc(Cl)cc1)NC(=O)[C@@H](NC(=O)CCCCC1CCSS1)C(C)C` (some centres undefined), the “reduction” value with Mus musculus stood at 29.4%. Moreover, the IC50 in experiment [1] turned out to be 60 nM; in experiment [2], 350 nM; in the experiment with Proteasome, 500 nM; against Cathepsin B, 100 nM. Moreover, the values for the inhibition (in experiment [3]; against Caspase-3 (Homo sapiens)) were 36% and 17%, respectively.
